# Values joined by “and” are separate entries in the source; they are usually repeats but may differ in a detail not shown here. Equal entries are not always repeated.
# System: Fibroblast
# Test: Multiplex assay against human fibroblast
# Format: toxicity, cell-based
# Procedure, shortened: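 Phenotypes for tubulin, mitochondrial mass and membrane permeability are expressed as per cents of healthy-nucleus cells. Cells were stained live at seeding with Hoechst33342, BioTracker Green Microtubule Cytoskeleton Dye, MitoTracker Red and Annexin V Alexa Fluor 680, then imaged after compound addition on a CQ1 microscope at 37°C and 5% CO2. Machine-learning gating in CellPathfinder separated Hoechst high-intensity objects from normal cells, divided normal cells by nuclear state (healthy, pyknosed, fragmented) and divided pyknosed cells into mitotic or apoptotic.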
# [1] = 12 h, 1 µM, compound concentration 1 uM
# [2] = 12 h, 10 µM, compound concentration 10 uM
# [3] = 24 h, 1 µM, compound concentration 1 uM
# [4] = 24 h, 10 µM, compound concentration 10 uM
# [5] = 48 h, 1 µM, compound concentration 1 uM
# [6] = 48 h, 10 µM, compound concentration 10 uM
compound,measurement,setting,value
OCCCNc1cc(-c2ccnc(Nc3cccc(Cl)c3)n2)ccn1,Population Apoptotic (%),[1],58% and 50%
same,Population Fragmented Nuclei (%),[1],15% and 21%
same,Population Healthy Nuclei (%),[1],66% and 53%
same,Population Hoechst High Intensity Objects (%),[1],4% and 6%
same,Population Membrane Permeable-Phenotype (%),[1],0% and 5%
same,Population Mitochondria Different-Phenotype (%),[1],9% and 13%
same,Population Mitotic Cells (%),[1],41% and 50%
same,Population Normal (%),[1],95% and 93%
same,Population Pyknosed Nuclei (%),[1],18% and 24%
same,Population Tubulin-Different-Phenotype (%),[1],52% and 47%
same,Total Cell Count,[1],139 and 138
same,Population Apoptotic (%),[2],61% and 52%
same,Population Fragmented Nuclei (%),[2],38% and 65%
same,Population Healthy Nuclei (%),[2],44% and 24%
same,Population Hoechst High Intensity Objects (%),[2],10% and 6%
same,Population Membrane Permeable-Phenotype (%),[2],9% and 20%
same,Population Mitochondria Different-Phenotype (%),[2],25% and 11%
same,Population Mitotic Cells (%),[2],38% and 47%
same,Population Normal (%),[2],89% and 93%
same,Population Pyknosed Nuclei (%),[2],17% and 9%
same,Population Tubulin-Different-Phenotype (%),[2],88% and 84%
same,Total Cell Count,[2],136 and 227
same,Population Apoptotic (%),[3],56% and 46%
same,Population Fragmented Nuclei (%),[3],16% and 29%
same,Population Healthy Nuclei (%),[3],65% and 48%
same,Population Hoechst High Intensity Objects (%),[3],2% and 3%
same,Population Membrane Permeable-Phenotype (%),[3],1% and 6%
same,Population Mitochondria Different-Phenotype (%),[3],20% and 10%
same,Population Mitotic Cells (%),[3],43% and 53%
same,Population Normal (%),[3],97% and 96%
same,Population Pyknosed Nuclei (%),[3],17% and 22%
same,Population Tubulin-Different-Phenotype (%),[3],60% and 55%
same,Total Cell Count,[3],136 and 139
same,Population Apoptotic (%),[4],80%
same,Population Fragmented Nuclei (%),[4],36% and 63%
same,Population Healthy Nuclei (%),[4],42% and 27%
same,Population Hoechst High Intensity Objects (%),[4],11% and 6%
same,Population Membrane Permeable-Phenotype (%),[4],7% and 12%
same,Population Mitotic Cells (%),[4],20%
same,Population Normal (%),[4],88% and 93%
same,Population Pyknosed Nuclei (%),[4],20% and 9%
same,Population Tubulin-Different-Phenotype (%),[4],86% and 80%
same,Total Cell Count,[4],138 and 218
same,Population Apoptotic (%),[5],46% and 37%
same,Population Fragmented Nuclei (%),[5],27% and 36%
same,Population Healthy Nuclei (%),[5],47% and 30%
same,Population Hoechst High Intensity Objects (%),[5],8% and 7%
same,Population Membrane Permeable-Phenotype (%),[5],1% and 5%
same,Population Mitochondria Different-Phenotype (%),[5],20% and 24%
same,Population Mitotic Cells (%),[5],53% and 62%
same,Population Normal (%),[5],91% and 92%
same,Population Pyknosed Nuclei (%),[5],25% and 32%
same,Population Tubulin-Different-Phenotype (%),[5],66% and 45%
same,Total Cell Count,[5],136 and 132
same,Population Apoptotic (%),[6],91% and 85%
same,Population Fragmented Nuclei (%),[6],39% and 58%
same,Population Healthy Nuclei (%),[6],39% and 30%
same,Population Hoechst High Intensity Objects (%),[6],14% and 6%
same,Population Membrane Permeable-Phenotype (%),[6],15% and 20%
same,Population Mitochondria Different-Phenotype (%),[6],42% and 20%
same,Population Mitotic Cells (%),[6],8% and 14%
same,Population Normal (%),[6],85% and 93%
same,Population Pyknosed Nuclei (%),[6],21% and 11%
same,Population Tubulin-Different-Phenotype (%),[6],77% and 64%
same,Total Cell Count,[6],134 and 192
CN1CCN(c2nc3cc(C(F)(F)F)ccc3n3cccc23)CC1.O=C(O)/C=C\C(=O)O.O=C(O)/C=C\C(=O)O,Population Apoptotic (%),[1],50% and 26%
same,Population Fragmented Nuclei (%),[1],18% and 24%
same,Population Healthy Nuclei (%),[1],71% and 46%
same,Population Hoechst High Intensity Objects (%),[1],0% and 6%
same,Population Membrane Permeable-Phenotype (%),[1],0% and 6%
same,Population Mitochondria Different-Phenotype (%),[1],5% and 4%
same,Population Mitotic Cells (%),[1],50% and 73%
same,Population Normal (%),[1],99% and 93%
same,Population Tubulin-Different-Phenotype (%),[1],27% and 47%
same,Total Cell Count,[1],146 and 107
same,Population Apoptotic (%),[2],40% and 60%
same,Population Fragmented Nuclei (%),[2],29% and 35%
same,Population Healthy Nuclei (%),[2],59% and 41%
same,Population Hoechst High Intensity Objects (%),[2],2% and 4%
same,Population Membrane Permeable-Phenotype (%),[2],0% and 4%
same,Population Mitochondria Different-Phenotype (%),[2],25% and 38%
same,Population Mitotic Cells (%),[2],59% and 40%
same,Population Normal (%),[2],97% and 95%
same,Population Pyknosed Nuclei (%),[2],10% and 22%
same,Population Tubulin-Different-Phenotype (%),[2],69% and 85%
same,Total Cell Count,[2],207 and 117
same,Population Apoptotic (%),[3],66% and 40%
same,Population Fragmented Nuclei (%),[3],16% and 35%
same,Population Healthy Nuclei (%),[3],72% and 42%
same,Population Hoechst High Intensity Objects (%),[3],1% and 6%
same,Population Membrane Permeable-Phenotype (%),[3],0% and 7%
same,Population Mitochondria Different-Phenotype (%),[3],2% and 7%
same,Population Mitotic Cells (%),[3],33% and 59%
same,Population Normal (%),[3],98% and 93%
same,Population Pyknosed Nuclei (%),[3],10% and 22%
same,Population Tubulin-Different-Phenotype (%),[3],23% and 43%
same,Total Cell Count,[3],142 and 104
same,Population Apoptotic (%),[4],77% and 63%
same,Population Fragmented Nuclei (%),[4],24% and 37%
same,Population Healthy Nuclei (%),[4],64% and 43%
same,Population Hoechst High Intensity Objects (%),[4],6% and 1%
same,Population Membrane Permeable-Phenotype (%),[4],0% and 6%
same,Population Mitochondria Different-Phenotype (%),[4],32%
same,Population Mitotic Cells (%),[4],22% and 36%
same,Population Normal (%),[4],93% and 98%
same,Population Pyknosed Nuclei (%),[4],10% and 19%
same,Population Tubulin-Different-Phenotype (%),[4],75% and 86%
same,Total Cell Count,[4],214 and 117
same,Population Apoptotic (%),[5],44% and 42%
same,Population Fragmented Nuclei (%),[5],25% and 37%
same,Population Healthy Nuclei (%),[5],63% and 40%
same,Population Hoechst High Intensity Objects (%),[5],2% and 3%
same,Population Membrane Permeable-Phenotype (%),[5],1% and 0%
same,Population Mitochondria Different-Phenotype (%),[5],2%
same,Population Mitotic Cells (%),[5],55% and 57%
same,Population Normal (%),[5],97% and 96%
same,Population Pyknosed Nuclei (%),[5],11% and 21%
same,Population Tubulin-Different-Phenotype (%),[5],22% and 57%
same,Total Cell Count,[5],162 and 102
same,Population Apoptotic (%),[6],77% and 63%
same,Population Fragmented Nuclei (%),[6],22% and 33%
same,Population Healthy Nuclei (%),[6],68% and 57%
same,Population Hoechst High Intensity Objects (%),[6],7% and 5%
same,Population Membrane Permeable-Phenotype (%),[6],0% and 1%
same,Population Mitochondria Different-Phenotype (%),[6],28% and 23%
same,Population Mitotic Cells (%),[6],22% and 36%
same,Population Normal (%),[6],92% and 94%
same,Population Pyknosed Nuclei (%),[6],9%
same,Population Tubulin-Different-Phenotype (%),[6],77% and 85%
same,Total Cell Count,[6],211 and 118

# — ChEMBL document CHEMBL5724801, “EUbOPEN Chemogenomics Library - Multiplex” (2024)
